8 compounds from ChEMBL document CHEMBL1132570, “Synthesis of cytotoxic indenoisoquinoline topoisomerase I poisons” (1999) can be followed below.

SMILES strings stand for the structures. Where only a bound is given, the exact number is not on record here.

Experiment [1] has as its system HOP-62. The experiment is described as follows: Cytotoxicity against lung HOP-62 human cancer cell line. It counts as functional. In outline: (§1)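 GI50 = concentration giving 50% growth inhibition, from a screen of about 55 human cancer cell lines over a 10^-8 to 10^-4 M test range. Values come from two determinations where a population standard deviation is shown, otherwise from single determinations.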

The test system of experiment [2] is HCT-116. The experiment is described as follows: Cytotoxicity against colon HCT116 human cancer cell line. It counts as functional. The essentials:
as §1

In experiment [3] the test system is SF-539. Kind of experiment: Compound was tested for its cytotoxicity against CNS SF-539 Human cancer cell line. It counts as functional. The essentials:
as §1

The test system of experiment [4] is SN12C. Kind of experiment: In vitro cytotoxicity against SN12C (Human renal cancer) cell line. It counts as functional. In outline: as §1
Experiment [5] relates to UACC-62. Kind of experiment: In vitro cytotoxicity against UACC-62 (Human melanoma) cell line. In kind it is functional. In outline: as §1
Experiment [6] has as its target T1, DNA topoisomerase 1 (Homo sapiens) (UniProt P11387).
T1 sequence (whole entry): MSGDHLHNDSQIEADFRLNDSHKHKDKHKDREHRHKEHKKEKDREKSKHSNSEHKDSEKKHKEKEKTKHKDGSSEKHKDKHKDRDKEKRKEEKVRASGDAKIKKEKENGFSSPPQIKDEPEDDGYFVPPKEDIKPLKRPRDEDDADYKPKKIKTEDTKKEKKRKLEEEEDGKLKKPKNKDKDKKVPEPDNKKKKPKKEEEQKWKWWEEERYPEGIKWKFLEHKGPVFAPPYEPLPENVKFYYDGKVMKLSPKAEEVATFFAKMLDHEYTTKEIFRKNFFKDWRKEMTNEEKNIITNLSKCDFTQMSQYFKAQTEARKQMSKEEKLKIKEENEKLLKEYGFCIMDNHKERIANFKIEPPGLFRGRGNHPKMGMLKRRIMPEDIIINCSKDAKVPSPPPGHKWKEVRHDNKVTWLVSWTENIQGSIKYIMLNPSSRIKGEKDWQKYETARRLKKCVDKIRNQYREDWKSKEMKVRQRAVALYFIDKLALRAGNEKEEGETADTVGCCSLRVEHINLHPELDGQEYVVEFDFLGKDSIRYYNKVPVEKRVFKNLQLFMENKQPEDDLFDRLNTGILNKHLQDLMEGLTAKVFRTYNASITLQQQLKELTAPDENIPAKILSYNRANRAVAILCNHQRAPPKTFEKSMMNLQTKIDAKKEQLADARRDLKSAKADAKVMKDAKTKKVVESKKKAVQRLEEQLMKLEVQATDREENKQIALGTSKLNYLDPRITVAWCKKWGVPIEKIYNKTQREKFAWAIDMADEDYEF
The experiment is described as follows: The activity was examined against DNA topoisomerase I mediated DNA cleavage using 3'-End-labelled 161 BP plasmid DNA; 0 indicates inactive. In outline: (§2)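 A 161 bp PvuII–HindIII fragment of pBluescript SK(–) was 3'-end-labeled at the HindIII site with [α-32P]dCTP by Klenow fill-in. About 50 000 dpm per reaction was incubated with top1 and drug (0.1–300 μM) at 30 °C for 30 min, then stopped with 0.5% SDS (final). Products were run on 16% polyacrylamide/7 M urea gels at 51 °C and imaged by phosphorimager.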

Experiment [7] deals with OVCAR-3. Kind of experiment: Cytotoxicity against ovarian OVCAR-3 human cancer cell line. It counts as functional. The essentials:
as §1

Experiment [8] deals with MDA-MB-435. Kind of experiment: In vitro cytotoxicity against MDA-MB-435 (Human breast cancer) cell line. In kind it is functional. In outline:
as §1

Experiment [9] deals with DU-145. The experiment is described as follows: Compound was tested for its cytotoxicity against prostate DU-145 Human cancer cell line. In kind it is functional. The essentials: as §1
For experiment [10], the target named is T1, DNA topoisomerase 1 (Homo sapiens). The experiment is described as follows: The activity was examined against DNA topoisomerase I mediated DNA cleavage using 3'-End-labelled 161 BP plasmid DNA. 0 indicates inactive. In outline:
as §2

Experiment [11] concerns DU-145. Kind of experiment: Cytotoxicity against prostate DU-145 human cancer cell line. It counts as functional. The essentials:
as §1

The test system of experiment [12] is SF-539. The experiment is described as follows: Compound was tested for its cytotoxicity against CNS SF-539 Human cancer cell line.
Experiment [13] deals with T1, DNA topoisomerase 1 (Homo sapiens). The experiment is described as follows: The activity was examined against DNA topoisomerase I mediated DNA cleavage using 3'-End-labelled 161 BP plasmid DNA.0 indicates inactive. In outline: as §2
Experiment [14] shares this target. The experiment is described as follows: The activity was examined against DNA topoisomerase I mediated DNA cleavage using 3''-End-labelled 161 BP plasmid DNA. +/- indicates less than 20% of the activity of 1 uM camptothecin. In outline: as §2
Experiment [15] deals with SF-539. The experiment is described as follows: Compound was tested for its cytotoxicity against CNS SF-539 cell line. It counts as functional. To be noted: Homo sapiens. In outline:
as §1

Experiment [16] addresses T1, DNA topoisomerase 1 (Homo sapiens). Kind of experiment: The activity was examined against DNA topoisomerase I mediated DNA cleavage using 3''-End-labelled 161 BP plasmid DNA; + indicates between 20 and 50% of the activity 0f 1 uM camptothecin. The essentials: as §2
Experiment [17] has the same target. Kind of experiment: The activity was examined against DNA topoisomerase I mediated DNA cleavage using 3''-End-labelled 161 BP plasmid DNA.+/- indicates less than 20% of the activity of 1 uM camptothecin. The essentials:
as §2

Experiment [18] shares this target. Kind of experiment: The activity was examined against DNA topoisomerase I mediated DNA cleavage using 3''-End-labelled 161 BP plasmid DNA. +/- indicates less than 20% of the activity 0f 1 uM camptothecin. In outline:
as §2

For experiment [19] the target is unchanged. The experiment is described as follows: The activity was examined against DNA topoisomerase I mediated DNA cleavage using 3''-End-labelled 161 BP plasmid DNA. +/- less than 20% of the activity 0f 1 uM camptothecin. In outline: as §2

With `Cn1c2c(c3ccccc3c1=O)C(=O)c1cc(OCc3ccccc3)c(OCc3ccccc3)cc1-2`, the GI50 (commonly the concentration giving 50% growth inhibition) is 72 µM in experiment [1]; over 100 µM in experiment [2]; over 100 µM in experiment [3]; 88 µM in experiment [4]; 93 µM in experiment [5]; over 100 µM in experiment [7]. In addition, the GI50 in [8] and in [9] was over 100 µM each time. For the same compound, the Top1 cleavage activity in experiment [6] was determined as 0.
Compound `COc1cc2c(c(OC)c1OC)C(=O)c1c-2n(C)c(=O)c2ccccc12` showed a Top1 cleavage activity in experiment [10] of 0. Further, the GI50 in experiment [1] is 24 µM; in experiment [11], over 100 µM; in experiment [4], over 100 µM; in [7] it was over 100 µM; in [12], over 100 µM.
In the case of `COc1cc2c3c(n(C)c(=O)c2cc1OC)-c1cc(OCc2ccccc2)c(OCc2ccccc2)cc1C3=O`, the concentration for 50% growth inhibition (GI50) was 46 µM in [1]; 80 µM in experiment [2]; 39 µM in experiment [3]; over 100 µM in experiment [11]; over 100 µM in experiment [4]; over 100 µM in [5]. Moreover, the figures for the concentration for 50% growth inhibition (GI50) in [7] and in experiment [8] were 58 µM and over 100 µM, respectively. This compound registered a Top1 cleavage activity in experiment [13] of 0.
Take `COc1cc2c(cc1OC)[C@H]1C(=O)c3cc4c(cc3[C@H]1N(C)C2=O)OCO4`: in experiment [14], the Top1 cleavage activity entry is reported as “+/-”. In addition, the GI50 in experiment [1] worked out at 9.4 µM; in experiment [2], 2 µM; in experiment [3] it was 3.1 µM; in experiment [11], 4.1 µM; in experiment [4] it was 2.1 µM; in experiment [5], 0.42 µM. Moreover, the GI50 was found to be 6.7 µM in experiment [7] and 17 µM in experiment [8].
With `O=C1c2ccccc2-c2c1c1ccccc1c(=O)n2CCCCO`, the GI50 in experiment [1] was 13 µM; in [2], 3.2 µM; in experiment [15], 4.6 µM; in [11], over 100 µM; in [4], 7.4 µM; in experiment [5], 4.4 µM. For the same compound, the results for the concentration for 50% growth inhibition (GI50) in experiment [7] and in experiment [8] were 74 µM and over 100 µM, respectively. Further, the Top1 cleavage activity in [16] is 20-50% of the activity 0f 1 uM camptothecin.
For the compound `CCN1C(=O)c2cc(OC)c(OC)cc2[C@H]2C(=O)c3cc4c(cc3[C@H]21)OCO4`, the concentration for 50% growth inhibition (GI50) stood at 0.29 µM in experiment [1]; 0.29 µM in experiment [2]; 0.42 µM in experiment [11]; 0.18 µM in experiment [5]; 0.44 µM in experiment [7]; 0.45 µM in experiment [8]. In addition, the Top1 cleavage activity result in [17] is given as “+/-”.
Regarding `COc1cc2c(cc1OC)[C@H]1C(=O)c3cc(OS(C)(=O)=O)c(OC)cc3[C@H]1N(C)C2=O`, the Top1 cleavage activity result in experiment [18] is “+/-”.
In the case of `CCn1c2c(c3cc(OC)c(OC)cc3c1=O)C(=O)c1cc3c(cc1-2)OCO3`, the 50% growth inhibitory concentration (GI50) was found to be 2.2 µM in [1]; 2.6 µM in experiment [2]; 2 µM in [3]; 2.3 µM in experiment [11]; 3.6 µM in experiment [4]; 2.1 µM in [5]. Further, the GI50 stood at 3 µM in [7] and 2.6 µM in experiment [8]. Moreover, the Top1 cleavage activity entry in experiment [19] was “+/-”.
